ChEMBL document CHEMBL1141693, “Discovery of benzoylpiperazines as a novel class of potent and selective GlyT1 inhibitors” (Bioorg Med Chem Lett, 2008)
Converted amounts (≈) assume the structure as drawn.

Assays:
[1] = target: T1, Sodium- and chloride-dependent glycine transporter 1 (Homo sapiens, UniProt P48067); experiment: Inhibition of [3H]glycine uptake at human glycine transporter 1 expressed in CHO cells by scintillation counter; format: cell-based
T1 sequence (P48067 whole entry): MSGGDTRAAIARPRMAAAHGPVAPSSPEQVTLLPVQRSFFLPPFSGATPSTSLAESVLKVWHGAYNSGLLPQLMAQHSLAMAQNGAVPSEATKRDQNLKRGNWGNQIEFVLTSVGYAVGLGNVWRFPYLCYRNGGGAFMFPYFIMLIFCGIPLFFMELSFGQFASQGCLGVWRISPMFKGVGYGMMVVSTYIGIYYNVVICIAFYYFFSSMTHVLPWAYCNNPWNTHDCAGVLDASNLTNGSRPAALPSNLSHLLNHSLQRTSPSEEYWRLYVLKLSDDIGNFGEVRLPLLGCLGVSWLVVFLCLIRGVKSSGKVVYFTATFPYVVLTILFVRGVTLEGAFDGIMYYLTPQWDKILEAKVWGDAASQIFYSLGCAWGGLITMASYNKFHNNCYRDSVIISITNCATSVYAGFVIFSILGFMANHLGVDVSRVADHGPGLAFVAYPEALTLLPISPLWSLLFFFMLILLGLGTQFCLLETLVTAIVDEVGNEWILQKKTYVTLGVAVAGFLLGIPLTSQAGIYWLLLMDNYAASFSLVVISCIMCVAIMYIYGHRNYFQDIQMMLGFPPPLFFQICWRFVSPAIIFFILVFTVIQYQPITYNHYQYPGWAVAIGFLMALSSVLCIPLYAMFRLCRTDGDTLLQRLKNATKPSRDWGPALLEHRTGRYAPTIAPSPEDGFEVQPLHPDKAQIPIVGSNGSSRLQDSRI

[2] = Membrane permeability by PAMPA; format: ADME; details: read-out: permeability
Procedure, shortened: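 PAMPA artificial-membrane permeation, reported as the permeation constant Pe in 10^-6 cm/s.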

[3] = Aqueous solubility in phosphate buffer at pH 6.5 by lyophilization solubility assay; format: physicochemical
Procedure, shortened: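 Aqueous solubility was measured at pH 6.5 in a lyophilization solubility assay.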

[4] = test system: Liver microsomes; experiment: Metabolic stability in rat liver microsomes assessed as intrinsic clearance per […] of protein; format: ADME, Microsome
Procedure, shortened: (§1)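 Intrinsic clearance measured in liver microsomes from rat, mouse or human, expressed per mg microsomal protein.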

[5] = species: Homo sapiens; experiment: Selectivity ratio of IC50 for human glycine transporter 2 to IC50 for human glycine transporter 1
Procedure, shortened: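 [³H]-glycine uptake inhibition in cells transfected with human GlyT1 or human GlyT2 cDNA. Each EC50 is the average of at least two independent experiments. Selectivity is the ratio of GlyT2 EC50 to GlyT1 EC50.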

[6] = test system: Liver microsomes; experiment: Metabolic stability in human liver microsomes assessed as intrinsic clearance per […] of protein; format: ADME, Microsome; procedure, shortened: as §1
[7] = target: T2, Sodium- and chloride-dependent glycine transporter 2 (Homo sapiens, UniProt Q9Y345); experiment: Inhibition of [3H]glycine uptake at human glycine transporter 2 expressed in CHO cells by scintillation counter; format: cell-based
T2 sequence (Q9Y345 whole entry): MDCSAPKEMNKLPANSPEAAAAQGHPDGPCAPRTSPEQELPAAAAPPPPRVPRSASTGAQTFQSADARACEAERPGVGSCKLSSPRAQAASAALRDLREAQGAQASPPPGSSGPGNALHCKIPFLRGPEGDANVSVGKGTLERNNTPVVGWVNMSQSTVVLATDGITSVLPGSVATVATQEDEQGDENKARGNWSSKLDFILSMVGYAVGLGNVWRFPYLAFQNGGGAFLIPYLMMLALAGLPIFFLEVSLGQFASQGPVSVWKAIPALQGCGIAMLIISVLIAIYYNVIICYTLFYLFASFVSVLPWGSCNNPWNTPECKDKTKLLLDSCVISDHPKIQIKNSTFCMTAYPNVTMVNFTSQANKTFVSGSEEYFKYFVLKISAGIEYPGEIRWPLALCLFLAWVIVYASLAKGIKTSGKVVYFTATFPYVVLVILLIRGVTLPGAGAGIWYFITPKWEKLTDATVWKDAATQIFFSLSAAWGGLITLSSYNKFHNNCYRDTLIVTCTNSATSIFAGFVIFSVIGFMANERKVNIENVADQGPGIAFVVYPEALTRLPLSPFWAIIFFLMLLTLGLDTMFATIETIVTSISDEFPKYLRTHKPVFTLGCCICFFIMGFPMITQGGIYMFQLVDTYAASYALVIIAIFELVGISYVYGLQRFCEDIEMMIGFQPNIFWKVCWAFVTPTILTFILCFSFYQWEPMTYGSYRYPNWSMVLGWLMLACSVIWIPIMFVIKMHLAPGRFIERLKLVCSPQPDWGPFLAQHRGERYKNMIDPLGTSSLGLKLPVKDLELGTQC
Procedure, shortened: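 [³H]-glycine uptake inhibition in cells transfected with human GlyT2 cDNA. EC50 is the average of at least two independent experiments.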

[8] = Metabolic stability in mouse liver microsomes assessed as intrinsic clearance per […] of protein; format: ADME, Microsome; procedure, shortened: as §1

| Structure (SMILES) | EC50 [1] | EC50 [7] | also measured |
| --- | --- | --- | --- |
| CC(=O)c1ccc(N2CCN(C(=O)c3ccccc3N3CCOCC3)CC2)c(F)c1 | > 30000 nM |  |  |
| CNS(=O)(=O)c1ccc(N2CCOCC2)c(C(=O)N2CCN(c3ccc(C(C)=O)cc3F)CC2)c1 | 100 nM | > 30 µM | Papp [2]: 5.3 ×10⁻⁶ cm/s; solubility [3]: 30 µg/mL (≈ 59.5 µM); clearance [4]: 106 µL/min/mg; Ratio EC50 [5]: > 300; clearance [6]: 43 µL/min/mg |
| CC(=O)c1ccc(N2CCN(C(=O)c3cc(Br)ccc3N3CCOCC3)CC2)c(F)c1 | > 30000 nM | 5.1 µM | Ratio EC50 [5]: < 0.2 |
| O=C(c1cc([N+](=O)[O-])ccc1N1CCOCC1)N1CCN(c2ccc(C(F)(F)F)c(Cl)n2)CC1 | 33 nM | 24 µM |  |
| CC(=O)c1ccc(N2CCN(C(=O)c3cc([N+](=O)[O-])ccc3N3CCOCC3)CC2)c(F)c1 | 15 nM | 4.8 µM | Papp [2]: 4.7 ×10⁻⁶ cm/s; solubility [3]: 9 µg/mL (≈ 19.7 µM); clearance [4]: 106 µL/min/mg; Ratio EC50 [5]: 320; clearance [6]: 35 µL/min/mg |
| N#Cc1ccc(N2CCN(C(=O)c3cc([N+](=O)[O-])ccc3N3CCOCC3)CC2)c(F)c1 | 30 nM | 4.3 µM |  |
| N#Cc1ccc(N2CCN(C(=O)c3cc([N+](=O)[O-])ccc3N3CCOCC3)CC2)cc1 | 78 nM | 1.1 µM |  |
| CC(=O)c1ccc(N2CCN(C(=O)c3cc([N+](=O)[O-])ccc3N3CCCCC3)CC2)c(F)c1 | 1 nM | 4 µM |  |
| Cc1ccc(N2CCN(C(=O)c3cc([N+](=O)[O-])ccc3N3CCOCC3)CC2)cc1 | 2900 nM | 7.7 µM |  |
| CS(=O)(=O)c1ccc(N2CCN(C(=O)c3cc([N+](=O)[O-])ccc3N3CCOCC3)CC2)c(F)c1 | 40 nM | > 30 µM |  |
| CS(=O)(=O)c1ccc(N2CCOCC2)c(C(=O)N2CCN(c3ccc(C(F)(F)F)cc3)CC2)c1 | 45 nM |  | clearance [8]: 15 µL/min/mg; solubility [3]: 3 µg/mL (≈ 6.03 µM); clearance [6]: 10 µL/min/mg |
| COc1cccc(N2CCN(C(=O)c3cc([N+](=O)[O-])ccc3N3CCOCC3)CC2)c1 | 530 nM | 8.3 µM |  |
| COc1ccc(N2CCN(C(=O)c3cc([N+](=O)[O-])ccc3N3CCOCC3)CC2)cc1 | 1300 nM | 11.4 µM |  |
| CC(=O)c1ccc(N2CCN(C(=O)c3cc(S(C)(=O)=O)ccc3SC(C)C)CC2)c(F)c1 | 15 nM | > 30 µM |  |
| O=C(c1cc([N+](=O)[O-])ccc1N1CCOCC1)N1CCN(c2ccccc2C(F)(F)F)CC1 | 7100 nM | > 30 µM |  |
| O=C(c1cc([N+](=O)[O-])ccc1N1CCOCC1)N1CCN(c2ccc(C(F)(F)F)cc2F)CC1 | 41 nM | 29 µM |  |
| O=C(c1cc([N+](=O)[O-])ccc1N1CCOCC1)N1CCN(c2ccccc2Cl)CC1 | 1400 nM | 11.2 µM |  |
| CC(=O)c1ccc(N2CCN(C(=O)c3cc(C(F)(F)F)ccc3N3CCOCC3)CC2)c(F)c1 | 26000 nM | 11 µM | Ratio EC50 [5]: 0.4 |
| N#Cc1cc(C(F)(F)F)ccc1N1CCN(C(=O)c2cc([N+](=O)[O-])ccc2N2CCOCC2)CC1 | 15 nM | > 30 µM |  |
| CC(=O)c1ccc(N2CCN(C(=O)c3cc(C)ccc3N3CCOCC3)CC2)c(F)c1 | > 30000 nM | > 30 µM |  |
| CC(=O)c1ccc(N2CCN(C(=O)c3cc([N+](=O)[O-])ccc3NC3CCCCC3)CC2)c(F)c1 | 2 nM | 8.5 µM |  |
| O=C(c1cc([N+](=O)[O-])ccc1N1CCOCC1)N1CCN(c2ccc(C(F)(F)F)c(F)c2)CC1 | 37 nM | 15 µM |  |
